The array DNA melting data of Ke et al. (doi:10.1101/2024.01.08.574731)

Assays:
[1] = melting temperature; fluorescence melt of hairpins on a sequencing array, two-state fit, raised by 9.35 °C to match UV melts; conditions: sodium 0.088 M
Outline: (§1)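 Cy3 signals were normalised both to pre-quench Cy3 and to control constructs. They came from library hairpins carrying annealed Cy3 and quencher oligos on a sequenced MiSeq flow cell, imaged in 50 mM Na-HEPES pH 8.0, 25 mM NaCl, in 2.5 °C steps up to 60 °C. Bootstrapped two-state fits gave melting temperature and folding enthalpy, and four replicates were combined by inverse variance. Fitted temperatures were then raised by 9.35 °C to match UV melts.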

[2] = folding enthalpy; higher = less favourable; fluorescence melt of hairpins on a sequencing array, two-state fit; conditions: sodium 0.088 M
Outline: as §1

GAATATGAAAATATTC ((((((....))))))
Tm [1]: 39.8 °C | folding enthalpy [2]: -24.6 kcal/mol

GAATATGGAAACGTATTC (((((.(....).)))))
Tm [1]: 34.2 °C | folding enthalpy [2]: -25.3 kcal/mol

GAATCACGAAAGTGCTTC (((.(((....))).)))
Tm [1]: 38.5 °C | folding enthalpy [2]: -20.8 kcal/mol

GAATCACGAAAGTGTTTC (((.(((....))).)))
Tm [1]: 41.5 °C | folding enthalpy [2]: -24.7 kcal/mol

GAATCCGAAAGGACCTTC ((((((....)))..)))
Tm [1]: 30.3 °C | folding enthalpy [2]: -12.7 kcal/mol

GAATCCGAAAGGAGTTC ((((((....))).)))
Tm [1]: 35.3 °C | folding enthalpy [2]: -15.9 kcal/mol

GAATCCGAAAGGATATTC ((((((....)))..)))
Tm [1]: 33.6 °C | folding enthalpy [2]: -13.1 kcal/mol

GAATCGCGAAAGCGTTC (((.(((....))))))
Tm [1]: 42 °C | folding enthalpy [2]: -12.3 kcal/mol

GAATCGGGAAACCGACTC ((.((((....)))).))
Tm [1]: 35.1 °C | folding enthalpy [2]: -20.4 kcal/mol

GAATGAGGAAACTCGTTC (((.(((....))).)))
Tm [1]: 43.9 °C | folding enthalpy [2]: -32.3 kcal/mol

GAATGCCGAAAGGCCTTC (((.(((....))).)))
Tm [1]: 41.3 °C | folding enthalpy [2]: -17 kcal/mol

GAATGCCGAAAGGCTTC (((.(((....))))))
Tm [1]: 43.6 °C | folding enthalpy [2]: -13.2 kcal/mol

GAATGCGAAAGCAACTTC ((((((....)))..)))
Tm [1]: 36 °C | folding enthalpy [2]: -13 kcal/mol

GAATGCGAAAGCACTTTC ((((((....)))..)))
Tm [1]: 28.9 °C | folding enthalpy [2]: -10.4 kcal/mol

GAATGCGAAAGCAGTTTC ((((((....)))..)))
Tm [1]: 31.3 °C | folding enthalpy [2]: -11.7 kcal/mol

GAATGCGAAAGCATCTTC ((((((....)))..)))
Tm [1]: 53 °C | folding enthalpy [2]: -23.4 kcal/mol

GAATGCGGAAACGCATTC (((((((....)))))))
Tm [1]: 67.5 °C | folding enthalpy [2]: -39.1 kcal/mol

GAATGGCGAAAGCCCTTC (((.(((....))).)))
Tm [1]: 38.4 °C | folding enthalpy [2]: -20 kcal/mol

GAATGGGGAAACTCATTC (((((.(....).)))))
Tm [1]: 40.1 °C | folding enthalpy [2]: -32.4 kcal/mol

GAATGTGCGAAAGCATTC (((..(((....))))))
Tm [1]: 29.3 °C | folding enthalpy [2]: -9.5 kcal/mol

GAATGTGGAAACATATTC ((((.((....)).))))
Tm [1]: 35.1 °C | folding enthalpy [2]: -33.2 kcal/mol

GAATTACGAAAGTATTTC (((.(((....))).)))
Tm [1]: 35.2 °C | folding enthalpy [2]: -19.6 kcal/mol

GAATTCCCGAAAGGGTTC (((..(((....))))))
Tm [1]: 28 °C | folding enthalpy [2]: -13 kcal/mol
